Entries after “also recorded” stand apart in the source; their conditions may differ.
Experiments:
[1] = Solubility of Dyn2 constructs on concentration; assay type: physicochemical; details: buffer A, pH 6.8; WT 6.0 mg/ml, H58K 10.0 mg/ml, F76K/Y78E 6.0 mg/ml
Pac11-Myc = experiment: Single-molecule Dyn1-Pac11 colocalization assay; assay type: binding, S. cerevisiae; details: pH 7.2, motors diluted as for motility assays (∼1 nM)
How it was run: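 Glass flow chamber from HNO3/NaOH-cleaned coverslip. Sequential steps: Cy5-labelled rabbit anti-Myc diluted 10,000× in 30 mM HEPES, 2 mM MgCl2, 1 mM EGTA, 0.5 mg/ml BSA (pH 7.2), 2 min; blocking buffer with 5 mg/ml BSA and 1 mg/ml β-casein, 5 min; TMR-HaloTag-labelled, TEV-released Dyn1 in blocking buffer, 5 min; second round of antibody, 5 min. Cy5–TMR spot colocalization scored.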

Dyn2 = Dyn2 (Saccharomyces cerevisiae, UniProt Q02647); experiment: Western blot of Dyn2 copurifying with Dyn1; assay type: binding, S. cerevisiae; details: IgG affinity purification, anti-Dyn2 Western blot, Dyn1 normalized
How it was run: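 Dyn1 was IgG-bead purified from yeast lysate of WT, dyn2Δ and dyn2Δpac11Δ strains (lysis pH 7.4, 100 μM MgATP, beads 1 h at 4°C) and TEV-released at 16°C for 1 h. Dyn1 was quantified by Krypton-stained SDS–PAGE against BSA standards, then equal Dyn1 amounts were loaded. Blots used rabbit anti-Dyn2 (1:200), anti-Myc for Pac11 (1:2000) and Alexa Fluor 680 anti-rabbit secondary (1:5000).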

microtubules = details: full-length dynein, HaloTag-TMR labeled; ref Reck-Peterson et al., 2006; cited from earlier work
[2] = molecular target: Dyn1 (S. cerevisiae cytoplasmic dynein heavy chain), full length, ZZ-TEV-GFP and HaloTag tagged (S. cerevisiae) (UniProt P36022); experiment: single-molecule TIRF fluorescence intensity analysis
[3] = molecular target: Dyn2 (S. cerevisiae dynein light chain), wild type, full length (S. cerevisiae, UniProt Q02647 1-92); experiment: ITC

Molecule: Dyn2 H58K
- solubility during concentration step [1]: remained soluble

Molecule: Dyn1 purified from dyn2Δ: TMR-labeled Dyn1 purified from VY263 with dyn2Δ
- colocalization of Dyn1 with Pac11-Myc (in words) (Pac11-Myc): did not reveal any associated Pac11; also recorded: do not show significant TMR-Cy5 colocalization
- Dyn2 copurified with Dyn1 (Dyn2): absence of Dyn2

Molecule: Dyn1 purified from dyn2Δpac11Δ
- colocalization of Dyn1 with Pac11-Myc (in words) (Pac11-Myc): did not reveal any associated Pac11; also recorded: do not show significant TMR-Cy5 colocalization
- Dyn2 copurified with Dyn1 (Dyn2): absence of Dyn2

Molecule: Dyn1: full-length dynein labeled at its C-terminus with the HaloTag and covalently bound to tetramethylrhodamine (TMR)
- average run length (microtubules): 1.7 μm

Molecule: Dyn2 F76K/Y78E
- solubility during concentration step [1]: remained soluble

Molecule: Dyn1 (S. cerevisiae cytoplasmic dynein heavy chain), full length, ZZ-TEV-GFP and HaloTag tagged, P36022 1-4092
- stoichiometry N [2]: 2

Molecule: ITYDKGIQTDQ [Pac11 peptide 2 (second Dyn2-binding site of Pac11, residues 75-85)]
- Kd [3]: 620 nM
- dH [3]: -5180 ± 139 cal/mol
- stoichiometry N [3]: 1.05 ± 0.02 sites
